In PMC7615941 (Cell, 2023):

Legend:
[1] = molecular target: C3aR with C-terminal SmBiT, in HEK-293 cells (human) (UniProt Q16581)
C5aR1 = experiment: G-protein coupling and βarr recruitment, C5aR1; type: cell-based; settings: Figure 7A
[2] = molecular target: T1, human C5a receptor 1, FLAG-tagged, expressed in Sf9 for cryo-EM (human, UniProt P21730 2-350, alkylated with iodoacetamide); experiment: cryo-EM structure
T1 sequence: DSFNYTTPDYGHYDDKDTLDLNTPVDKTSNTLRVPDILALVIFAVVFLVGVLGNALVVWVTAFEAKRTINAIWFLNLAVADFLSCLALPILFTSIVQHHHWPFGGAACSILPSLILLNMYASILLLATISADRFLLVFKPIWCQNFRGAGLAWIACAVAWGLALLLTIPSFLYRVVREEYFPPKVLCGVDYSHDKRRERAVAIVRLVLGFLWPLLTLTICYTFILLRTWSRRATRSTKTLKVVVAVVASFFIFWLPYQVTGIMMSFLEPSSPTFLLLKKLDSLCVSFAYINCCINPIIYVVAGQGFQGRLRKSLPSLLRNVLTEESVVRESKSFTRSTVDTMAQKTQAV

[3] = molecular target: T2, mouse C5a receptor 1, FLAG-tagged, expressed in Sf9 for cryo-EM (mouse, UniProt P30993 2-351, alkylated with iodoacetamide); experiment: cryo-EM structure
T2 sequence: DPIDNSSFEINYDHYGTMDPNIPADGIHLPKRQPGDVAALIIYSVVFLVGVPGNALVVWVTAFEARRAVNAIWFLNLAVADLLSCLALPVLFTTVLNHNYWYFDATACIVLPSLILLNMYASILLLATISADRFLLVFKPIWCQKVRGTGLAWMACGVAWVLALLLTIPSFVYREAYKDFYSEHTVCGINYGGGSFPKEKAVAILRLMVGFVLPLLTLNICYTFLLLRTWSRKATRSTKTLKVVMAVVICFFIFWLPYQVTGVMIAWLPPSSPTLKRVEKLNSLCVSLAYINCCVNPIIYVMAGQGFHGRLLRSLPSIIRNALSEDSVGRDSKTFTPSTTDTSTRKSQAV

C3aR = molecular target: T3, C3aR (Homo sapiens, UniProt Q16581); experiment: GloSensor-based cAMP assay; type: cell-based; settings: Figure 7A; only at moderately high concentration (i.e., 1 μM)
T3 sequence (Q16581 1-482): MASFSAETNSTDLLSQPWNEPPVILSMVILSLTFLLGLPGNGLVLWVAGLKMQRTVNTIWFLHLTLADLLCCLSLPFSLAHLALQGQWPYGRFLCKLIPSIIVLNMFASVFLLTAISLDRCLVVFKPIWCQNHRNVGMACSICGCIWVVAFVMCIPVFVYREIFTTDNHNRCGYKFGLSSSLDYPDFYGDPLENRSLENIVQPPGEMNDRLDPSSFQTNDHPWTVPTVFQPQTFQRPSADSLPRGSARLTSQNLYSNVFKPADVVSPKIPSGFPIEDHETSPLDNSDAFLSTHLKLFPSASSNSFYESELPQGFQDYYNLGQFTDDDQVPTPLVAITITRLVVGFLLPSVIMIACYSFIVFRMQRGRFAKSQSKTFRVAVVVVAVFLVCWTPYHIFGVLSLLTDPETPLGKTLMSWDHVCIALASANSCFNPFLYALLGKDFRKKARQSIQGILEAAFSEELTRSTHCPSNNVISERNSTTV

mC5aR1 [4] = molecular target: T4, mC5aR1 (Mus musculus, UniProt P30993); experiment: GloSensor-based cAMP assay; type: cell-based
T4 sequence (P30993 1-351): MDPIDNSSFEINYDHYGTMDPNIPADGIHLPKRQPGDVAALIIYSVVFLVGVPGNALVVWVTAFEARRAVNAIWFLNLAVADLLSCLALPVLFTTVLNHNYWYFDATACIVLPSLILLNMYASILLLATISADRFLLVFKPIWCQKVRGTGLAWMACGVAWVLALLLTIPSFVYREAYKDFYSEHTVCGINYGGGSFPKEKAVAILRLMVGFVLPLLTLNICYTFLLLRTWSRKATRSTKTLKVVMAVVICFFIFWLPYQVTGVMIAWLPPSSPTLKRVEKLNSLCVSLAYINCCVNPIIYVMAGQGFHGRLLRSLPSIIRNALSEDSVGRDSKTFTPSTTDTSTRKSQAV

mC5aR1 [5] = molecular target: T4, mC5aR1; experiment: NanoBiT βarr1/2 recruitment and endosomal trafficking, mC5aR1; type: cell-based; settings: Figures 1I-1P, C5a^pep compared with hC5aR1
Method in brief: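 HEK-293 cells, PEI transfection (DNA:PEI 1:3). Recruitment used 1 μg mC5aR1-SmBiT (C-terminal) with 3.5 μg LgBiT-βarr1/2 (N-terminal). Trafficking used N-SmBiT-βarr1/2 with N-LgBiT-FYVE. After 16-18 h, cells went into HBSS, 0.01% BSA, 5 mM HEPES pH 7.4, 10 μM coelenterazine at 0.1 million/100 μL. Incubation 90 min 37 °C, then 30 min RT. Three basal luminescence reads, then serially diluted ligand.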

## EP141, pentadecameric peptide derived from and modified based on the carboxyl terminus of C3a
[1]
  Emax of βarr1/2 recruitment to C3aR (NanoBiT), relative to C3a: 55 to 65 % of C3a

## C3a: complement anaphylatoxin, 77 amino acids, four-helix bundle; natural agonist of C3aR
C5aR1
  transducer-coupling response at C5aR1: did not exhibit any measurable transducer-coupling response

## human complement anaphylatoxin C3a (from UniProt P01024 672-748) (ligand)
[1]
  EC50 of βarr1/2 recruitment to C3aR (NanoBiT): 10 to 20 nM

B1: human complement anaphylatoxin C5a (ligand, UniProt P01031 678-751, looked up)
chain: TLQKKIEEIAAKYKHSVVKKCCYDGACVNNDETCEQRAARISLGPRCIKAFTECCVVASQLRANISHKDMQLGR
[2]
  binding result: binds
[3]
  binding result: binds

B2: C5a: complement anaphylatoxin, 74 amino acids, four-helix bundle; natural agonist of C5aR1 (protein)
chain: TLQKKIEEIAAKYKHSVVKKCCYDGACVNNDETCEQRAARISLGPRCIKAFTECCVVASQLRANISHKDMQLGR
modifications: left off: Trx, N-terminal, cleaved | His6, N-terminal, cleaved
C3aR
  cross-reactivity with C3aR in G-protein-coupling assay: some cross-reactivity
mC5aR1 [4]; Figures 1G and 1H
  potency at mC5aR1 compared with hC5aR1, cAMP response: slightly lower potency
mC5aR1 [4]; Figures 1G and 1H, mC5aR1
  agonism, G-protein-mediated cAMP response: full agonists
mC5aR1 [4]; human vs mouse C5aR1
  difference between human and mouse C5aR1, G-protein coupling: only a small difference
mC5aR1 [5]
  agonism, βarr recruitment and endosomal trafficking: full agonism
